Data as given in ChEMBL document CHEMBL1821706, “Unprecedented citrinin trimer tricitinol B functions as a novel topoisomerase IIα inhibitor” (J Med Chem, 2011).

Key:
HL-60 = test: Cytotoxicity against human HL60 cells after 72 hrs by MTT assay; type: functional, cell-based; conditions: HL-60, 72 h
How it was run: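 Cells were treated in triplicate with graded concentrations for 72 h at 37 °C and read by MTT. IC50 is the concentration giving 50% growth inhibition, derived by the Logit method from at least three independent experiments and given as mean ± SD.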

HCT-116 = test: Cytotoxicity against human HCT116 cells after 72 hrs by SRB assay; type: functional, cell-based; conditions: HCT-116, 72 h
How it was run: (§1)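 Adherent human tumour lines were seeded and exposed in triplicate to graded compound concentrations at 37 °C for 72 h. Growth was read by sulforhodamine B staining. IC50 (50% growth inhibition) was obtained by the Logit method from at least three independent experiments and reported as mean ± SD.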

KB [1] = test: Cytotoxicity against human KB cells after 72 hrs by SRB assay; type: functional, cell-based; how it was run: as §1
KB [2] = test: Cytotoxicity against vincristine-resistant human KB cells over expressing P-glycoprotein after 72 hrs by SRB assay; type: functional, cell-based; how it was run: as §1
KB [3] = test: Drug resistance index, ratio of IC50 for vincristine-resistant human KB cells to IC50 for human KB cells; type: functional

## CC1=C2C(=CO[C@H](C)[C@H]2C)C(O)=C(C(=O)O)C1=O [CITRININ]
HL-60
  IC50: > 10 µM
HCT-116
  IC50: > 10 µM
KB [1]
  IC50: > 10 µM

## Cc1c(O)cc(O)c2c1[C@H](C)[C@@H](C)OC2 [DECARBOXYDIHYDROCITRININ]
HL-60
  IC50: > 10 µM
HCT-116
  IC50: > 10 µM
KB [1]
  IC50: > 10 µM

## Cc1c2c(c3oc4cc(=O)c(C)c5c-4c(c3c1O)O[C@H](C)[C@H]5C)O[C@H](C)[C@H]2C [DICITRININ A]
HL-60
  IC50: > 10 µM
HCT-116
  IC50: > 10 µM
KB [1]
  IC50: > 10 µM

## COC1O[C@H](C)[C@@H](C)c2c(C)c(O)c3c(c21)Oc1cc(O)c(C)c2c1[C@H]3O[C@H](C)[C@H]2C (stereo partly drawn) [DICITRINOL A]
HL-60
  IC50: 5.98 µM
HCT-116
  IC50: 4.54 µM
KB [1]
  IC50: 5.05 µM

## COC1O[C@H](C)[C@@H](C)c2c(C)c3c(c(O)c21)[C@@H]1O[C@H](C)[C@@H](C)c2c(C)c(O)cc(c21)O3 (stereo partly drawn) [DICITRINOL B]
HL-60
  IC50: 6.06 µM
HCT-116
  IC50: 5.8 µM
KB [1]
  IC50: 5.15 µM

## Cc1c(O)c(C(=O)O)c(O)c2c1[C@H](C)[C@@H](C)OC2=O [DIHYDROCITRINONE]
HL-60
  IC50: > 10 µM
HCT-116
  IC50: > 10 µM
KB [1]
  IC50: > 10 µM

## Cc1c2c(c3oc4cc(=O)c(C)c5c-4c(c3c1O)O[C@H](C)[C@H]5C)CO[C@H](C)[C@H]2C [OXODICITRINOL A]
HL-60
  IC50: 8.91 µM
HCT-116
  IC50: > 10 µM
KB [1]
  IC50: > 10 µM

## Cc1c(O)c2c(c3c1[C@H](C)[C@@H](C)O3)Oc1cc(O)c(C)c3c1[C@H]2O[C@H](C)[C@H]3C [PENICITRINOL A]
HL-60
  IC50: > 10 µM
HCT-116
  IC50: > 10 µM
KB [1]
  IC50: > 10 µM

## CO[C@@]12O[C@H](C)[C@@H](C)C1=C(C)C(=O)C1=C2Oc2cc(O)c(C)c3c2[C@H]1O[C@H](C)[C@H]3C [PENICITRINOL B]
HL-60
  IC50: > 10 µM
HCT-116
  IC50: > 10 µM
KB [1]
  IC50: > 10 µM

## CO[C@@]12O[C@H](C)[C@@H](C)C1=C(C)C1=C(C2=O)[C@@H]2O[C@H](C)[C@@H](C)c3c(C)c(O)cc(c32)O1 [PENICITRINOL F]
HL-60
  IC50: > 10 µM
HCT-116
  IC50: > 10 µM
KB [1]
  IC50: > 10 µM

## CO[C@@]12Oc3cc(O)c(C)c([C@H](C)[C@@H](C)O)c3C=C1C(=O)C(C)=C1[C@H](C)[C@@H](C)O[C@]12O [PENICITRINOL G]
HL-60
  IC50: > 10 µM
HCT-116
  IC50: > 10 µM
KB [1]
  IC50: > 10 µM

## CC1=C2[C@H](C)[C@@H](C)O[C@@]2(O)[C@]2(O)Oc3cc(O)c(C)c([C@H](C)[C@@H](C)O)c3C=C2C1=O [PENICITRINOL H]
HL-60
  IC50: > 10 µM
HCT-116
  IC50: > 10 µM
KB [1]
  IC50: > 10 µM

## Cc1oc2c(c1C)c(C)c(O)c1c3c4c(c(C)c(=O)cc-4oc12)[C@H](C)[C@@H](C)O3 [PENICITRINONE B]
HL-60
  IC50: > 10 µM
HCT-116
  IC50: > 10 µM
KB [1]
  IC50: > 10 µM

## Cc1c(O)cc(O)cc1[C@H](C)[C@@H](C)O [PHENOL A]
HL-60
  IC50: > 10 µM
HCT-116
  IC50: > 10 µM
KB [1]
  IC50: > 10 µM

## CO[C@H]1O[C@H](C)[C@@H](C)c2c(C)c(O)c3c(c21)Oc1c([C@H]2O[C@H](C)[C@@H](C)c4c(C)c(O)cc(O)c42)c(O)c(C)c2c1[C@H]3O[C@H](C)[C@H]2C [TRICITRINOL A]
HL-60
  IC50: 8.17 µM
HCT-116
  IC50: 8.57 µM
KB [1]
  IC50: > 10 µM

## CC[C@]1(O)C[C@H]2CN(CCc3c([nH]c4ccccc34)[C@@](C(=O)OC)(c3cc4c(cc3OC)N(C=O)[C@H]3[C@@](O)(C(=O)OC)[C@H](OC(C)=O)[C@]5(CC)C=CCN6CC[C@]43[C@@H]65)C2)C1 [VINCRISTINE]
KB [2]
  IC50: 1.29 µM
KB [1]
  IC50: 0.02 µM
KB [3]
  Ratio IC50: 55.97
